Assay results of several laboratories.
Each line is one published result; the experiments were not run side by side.
Organism: Klebsiella pneumoniae
Read-out: microbial growth

CC1=NN(CNc2ccc(C(=O)O)cc2)C(=O)C1=NNn1c(-c2ccccc2)nc2ccccc2c1=O  MIC (broth dilution; 24 h): 50.5 µM
CC1(C)S[C@@H]2[C@H](NC(=O)COc3ccccc3)C(=O)N2[C@H]1C(=O)O  MIC (18 h; clinical isolate): > 128 µg/mL
CC(C)Oc1c(NC(=O)c2ccc(NC(=O)[C@H](CC(N)=O)NC(=O)c3ccc(NC(=O)c4ccc(C#N)cn4)cc3)cc2)ccc(C(=O)Nc2ccc(C(=O)O)cc2)c1O  MIC (DSM30104): > 64 µg/mL
C[C@H]1COc2c(N3CCN(C)CC3)c(F)cc3c(=O)c(C(=O)O)cn1c23  MIC (broth dilution; ATCC700603): 0.16 µM
CC1=NN(CNc2ccc(Cl)cc2)C(=O)C1=NNn1c(-c2ccccc2)nc2ccccc2c1=O  MIC (broth dilution; 24 h): 51.5 µM
O=C1CN(/N=C/c2ccc([N+](=O)[O-])o2)C(=O)N1  MIC (broth dilution; ATCC700603): 320 µM
Cc1c(CN(C)C(=O)/C=C/c2cnc3c(c2)CC(CCN)C(=O)N3)oc2ccccc12.Cl (stereo not drawn)  MIC (broth dilution; BAA1705): 16 µg/mL
O=C1NN=C(N=Cc2ccc(O)c(O)c2)C1=NNn1c(-c2ccccc2)nc2ccccc2c1=O  MIC (broth dilution; 24 h): 53.5 µM
NCCCNC1CCCCc2c1[nH]c1ccc(Br)cc21 (stereo not drawn)  MIC (broth dilution; ATCC10031): 8 µg/mL
C/C(=C\c1ccc(C#N)cc1)C(=O)Nc1ccc(C(=O)N[C@@H](CC(N)=O)C(=O)Nc2ccc(C(=O)Nc3ccc(C(=O)Nc4ccc(C(=O)O)cc4)c(O)c3OC(C)C)cc2)cc1  MIC (DSM30104): > 64 µg/mL
CN(Cc1ccc2cc3c(c(O)c2c1)C(=O)C1=C(O)[C@]2(O)C(=O)C(C(N)=O)=C(O)[C@@H](N(C)C)[C@@H]2C[C@@H]1C3)c1ccccc1  MIC (broth dilution; ATCC13883): 32 µg/mL
CNC(C)C1CCC(N)C(OC2C(N)CC(N)C(OC3OCC(C)(O)C(NC)C3O)C2O)O1 (stereo not drawn)  MIC: 0.25 µg/mL
CN(C)[C@@H]1C(O)=C(C(N)=O)C(=O)[C@@]2(O)C(O)=C3C(=O)c4c(cc5ccc(CN(C)S(C)(=O)=O)cc5c4O)C[C@H]3C[C@@H]12  MIC (broth dilution; ATCC13883): 32 µg/mL
CCC[C@@H]1C[C@@H](C(=O)N[C@@H]([C@H]2O[C@H](SC)[C@H](O)[C@@H](O)[C@H]2O)[C@H](C)Cl)N(C)C1  MIC (broth dilution; ATCC700603): 640 µM
CCCCCCC#Cc1cncc(-c2nnc(SCc3ccc(Cl)c(F)c3)n2C)c1  MIC: ≥ 20 µg/mL
CC(C)(O/N=C(\C(=O)N[C@@H]1C(=O)N2C(C(=O)[O-])=C(C[n+]3ccccc3)CS[C@H]12)c1csc(N)n1)C(=O)O  MIC (broth dilution; ATCC700603): 5 µM
CC(=O)NCN1N=C(C)C(=NNn2c(-c3ccccc3)nc3ccccc3c2=O)C1=O  MIC (broth dilution; 24 h): 59.9 µM
CCCCCCC#Cc1cncc(-c2nnc(SCc3ccc([N+](=O)[O-])o3)n2C)c1  MIC: ≥ 20 µg/mL
CCn1cc(C(=O)O)c(=O)c2cc(F)c(N3CCNCC3)cc21  MIC (broth dilution; ATCC43816): 2 µM
CC[C@H]1OC(=O)[C@H](C)[C@@H](O[C@H]2C[C@@](C)(OC)[C@@H](O)[C@H](C)O2)[C@H](C)[C@@H](O[C@@H]2O[C@H](C)C[C@H](N(C)C)[C@H]2O)[C@](C)(O)C[C@@H](C)C(=O)[C@H](C)[C@@H](O)[C@]1(C)O  MIC (broth dilution; ATCC700603): 160 µM
CO[C@H]1/C=C/O[C@@]2(C)Oc3c(C)c(O)c4c(O)c(c(/C=N/N5CCN(C)CC5)c(O)c4c3C2=O)NC(=O)/C(C)=C\C=C\[C@H](C)[C@H](O)[C@@H](C)[C@@H](O)[C@@H](C)[C@H](OC(C)=O)[C@@H]1C  MIC (ATCC13882): 16 µg/mL
CO[C@@H](C(N)=O)[C@H](NC(=O)c1ccc(NC(=O)c2ccc(C#N)cc2)cc1)C(=O)Nc1ccc(C(=O)Nc2ccc(C(=O)Nc3ccc(C(=O)O)cc3)c(O)c2OC(C)C)cc1  MIC (DSM30104): 8 µg/mL
CO[C@H]1/C=C/O[C@@]2(C)Oc3c(C)c(O)c4c(O)c(c(/C=N/N5CCN(C)CC5)c(O)c4c3C2=O)NC(=O)/C(C)=C\C=C\[C@H](C)[C@H](O)[C@@H](C)[C@@H](O)[C@@H](C)[C@H](OC(C)=O)[C@@H]1C  MIC (broth dilution; ATCC700603): 10 µM
O=C(Nc1ccc(F)c(Cl)c1)c1cc(Cl)ccc1O  MIC (broth dilution; BAA1705): > 64 µg/mL
CCCCCCC#Cc1cncc(-c2nnc(SCc3ccc(C#N)cc3)n2C)c1  MIC: ≥ 20 µg/mL
O=[N+]([O-])c1ccc(/C=N/Nc2nc(Nc3ccccc3)nc(N3CCOCC3)n2)o1  MIC: > 120 µM
CC1(C)S[C@@H]2[C@H](/N=C/N3CCCCCC3)C(=O)N2[C@H]1C(=O)O  MIC (broth dilution; ATCC700603): 2.5 µM
O=C1NN=C(N=Cc2ccccc2O)C1=NNn1c(-c2ccccc2)nc2ccccc2c1=O  MIC (broth dilution; 24 h): 55.4 µM
CCCCCCC#Cc1cncc(-c2nnc(SCc3ccc([N+](=O)[O-])o3)n2C2CC2)c1  MIC: ≥ 20 µg/mL
O=C(Nc1ccc2c(c1)OC(F)(F)O2)Nc1ccc(Cl)c(C(F)(F)F)c1  MIC (DSM30104): > 100 µM
CN[C@@H]1[C@@H](O)[C@@H](O[C@@H]2[C@@H](O)[C@H](O[C@H]3OC(CNCCO)=CC[C@H]3N)[C@@H](N)C[C@H]2NC(=O)[C@@H](O)CCN)OC[C@]1(C)O  MIC: 0.25 to 0.5 µg/mL
CC1=NN(CNc2c(O)c(S(=O)(=O)O)cc3ccccc23)C(=O)C1=NNn1c(-c2ccccc2)nc2ccccc2c1=O  MIC (broth dilution; 24 h): 83.7 µM
CN(C)c1ccc(-c2ccc3cc4c(c(O)c3c2)C(=O)C2=C(O)[C@]3(O)C(=O)C(C(N)=O)=C(O)[C@@H](N(C)C)[C@@H]3C[C@@H]2C4)cc1  MIC (broth dilution; ATCC13883): 32 µg/mL
NC1CCCCc2c1[nH]c1cc(Cl)c(Cl)cc21 (stereo not drawn)  MIC (broth dilution; ATCC10031): 2 µg/mL
Cc1c(CN(C)C(=O)/C=C/c2cnc3c(c2)CC(NC(=O)OC(C)(C)C)C(=O)N3)oc2ccccc12 (stereo not drawn)  MIC (broth dilution): > 32 µg/mL
NC[C@@H]1O[C@H](O[C@H]2[C@@H](O)[C@H](O[C@@H]3[C@@H](O)[C@H](N)C[C@H](N)[C@H]3O[C@H]3O[C@H](CO)[C@@H](O)[C@H](O)[C@H]3N)O[C@@H]2CO)[C@H](N)[C@@H](O)[C@@H]1O  MIC: 1 µg/mL
CN(C)[C@@H]1C(O)=C(C(N)=O)C(=O)[C@@]2(O)C(O)=C3C(=O)c4c(cc5ccc(CN6CC(C#N)C6)cc5c4O)C[C@H]3C[C@@H]12  MIC (broth dilution; ATCC13883): 16 µg/mL
CCc1c(Cl)c(O)c(Cl)c(O)c1C(=O)O[C@H]1[C@H](O)[C@H](OC)[C@H](OC/C2=C\C=C\C[C@H](O)/C(C)=C/[C@H](CC)[C@@H](O[C@@H]3OC(C)(C)[C@@H](OC(=O)C(C)C)[C@H](O)[C@@H]3O)/C(C)=C/C(C)=C/C[C@@H]([C@@H](C)O)OC2=O)O[C@@H]1C  MIC (broth dilution; ATCC700603): 320 µM
CC(C)(O/N=C(\C(=O)N[C@@H]1C(=O)N2C(C(=O)[O-])=C(C[n+]3ccccc3)CS[C@H]12)c1csc(N)n1)C(=O)O  MIC (broth dilution; ATCC10031; 18 h): 2 µg/mL
